Results from PMC5616206 (Toxicology Reports, 2016).
“Also recorded” adds a separate entry of the source.

What was measured:
[1] = test system: Male Swiss albino (CD-1) mice, bone marrow PCEs; assay: In vivo micronucleus assay in mice, S807
In short: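 Swiss Albino (CD-1) mice received a single intraperitoneal injection of the test compound as a DMSO solution (132 mg/mL). Range finding used 3/sex/group at 500, 1000 or 2000 mg/kg bw, then added groups at 800 (3/sex) and 700 (3 males). The definitive phase used 175, 350 and 700 mg/kg bw, 21 animals/group. Readouts were bone-marrow mnPCE incidence and PCE/total erythrocyte ratio versus vehicle. Cyclophosphamide was the positive control.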

[2] = test system: S. typhimurium strains TA98, TA100, TA1535, TA1537 and E. coli strain WP2 uvrA; assay: Bacterial reverse mutation test; format: cell-based; settings: 21–5000 μg/plate, plate incorporation and pre-incubation, ±S9
In short: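 The assay followed OECD Guideline 471 and used S. typhimurium TA98, TA100, TA1535 and TA1537 and E. coli WP2 uvrA. It was run with and without S9 from livers of Aroclor 1254-treated Sprague-Dawley rats. One compound was tested at 21–5000 μg/plate by plate incorporation and pre-incubation. The other was tested at 50–5000 μg/plate in an initial toxicity-mutation test and a confirmatory mutation test.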

[3] = In vitro metabolism by human liver microsomes; format: in vitro ADME; settings: S807 incubation, relative to S807 at time = 0
[4] = In vitro metabolism by rat liver microsomes; format: in vitro ADME, Sprague-Dawley rat; settings: S807 incubation, relative to S807 at time = 0
[5] = test system: Chinese hamster ovary cells (CHO-WBL); assay: In vitro chromosome aberration test, CHO-WBL cells; format: cell-based
[6] = Pharmacokinetics of S807 in rats, single iv or oral dose; format: in vivo, Sprague-Dawley rats; settings: for AUC(0-t) / Cmax / Tmax / Vd / half-life / clearance / bioavailability: Sprague-Dawley, rat, plasma; for clearance: CL (clearance), iv 1 mg/kg bw; for AUClast Ratio / Cmax Ratio: vs 20 mg/kg bw dose
In short: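 Sprague-Dawley rats, 4/sex, received a 1 mg/kg bw IV bolus in 20% PEG400/10% ethanol/2% DMSO/68% saline. Sampling was via jugular cannula at pre-dose and 2 min to 8 h. Oral groups (4/sex/group) were gavaged once with 20, 50 or 200 mg/kg bw in 1% methylcellulose and sampled from 15 min to 24 h. Plasma was assayed for parent and metabolites.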

Sprague-Dawley Rats [7] = assay: 13-week subchronic toxicity study on S807; format: in vivo, Crl:CD(SD)IGS BR rats; settings: 2, 10, 20 mg/kg bw/day food ad-mix, 13 weeks
In short: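 Crl:CD(SD)IGS BR rats, 20/sex/group, were given the test compound in the diet at 0 (control), 2, 10 or 20 mg/kg bw/day for 93 consecutive days.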

[8] = Dietary exposure estimates; design: species or system human
[9] = In vivo metabolism of S807 in rats; design: species or system Sprague-Dawley rats; settings: male and female pooled rat plasma, 1 h post dose, 200 mg/kg bw oral
Sprague-Dawley Rats [10] = assay: 21-day dose-range finding toxicity study on S807; format: in vivo, Crl:CD(SD)IGS BR rats; settings: 50, 100, 200 mg/kg bw/day food ad-mix, 21 days
In short: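 Dose-range finder for the 90-day study. Crl:CD(SD)IGS BR rats, 5/sex/group, received the test compound continuously in the diet at 50, 100 or 200 mg/kg bw/day for 21 days. One group of 5/sex served as control and received the vehicle diet.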

[11] = oral gavage 20 mg/kg bw, female
[12] = oral gavage 50 mg/kg bw, female
[13] = oral gavage 200 mg/kg bw, female

SMILES: CCCC(CCC)NC(=O)c1ccc2c(c1)OCO2 [S807, N-(heptan-4-yl)benzo[d][1,3]dioxole-5-carboxamide]
- Micronucleus formation (in vivo), Result ([1]; 175, 350, 700 mg/kg bw (ip)): neither clastogenic nor aneugenic; also recorded: Negative
- dose groups with deaths within 48 h of treatment ([1]; range finding, ip): ≥ 800 mg/kg bw
- Reverse mutation (in vitro), Result [2]: not mutagenic; also recorded: Negative
- % MS (EIC) Peak Area ([3]; 10 min): 89.4%
- % MS (EIC) Peak Area ([3]; 20 min): 80.8%
- % MS (EIC) Peak Area ([3]; 60 min): 65.0%
- % MS (EIC) Peak Area ([4]; 10 min): 70.0%
- % MS (EIC) Peak Area ([4]; 20 min): 34.0%
- Chromosome aberration (in vitro), Result ([5]; 21–5000 μg/mL, 3 h −S9, 3 h +S9, 18 h −S9): did not induce chromosomal aberrations; also recorded: Negative
- test article concentration with precipitate in the cell cultures ([5]; all conditions): ≥ 62 µg/mL
- AUC(0-t) ([6]; female, iv, 1 mg/kg): 342 ± 81.4 ng·h/mL
- Cmax ([6]; female, iv, 1 mg/kg): 949 ± 222 ng/mL
- Tmax ([6]; female, iv, 1 mg/kg): 0.033 h
- Vd ([6]; female, iv, 1 mg/kg): 5.61 L/kg
- half-life ([6]; female, iv, 1 mg/kg): 3.02 ± 0.92 h
- clearance ([6]; female, iv, 1 mg/kg, female rat): 47.2 mL/min/kg
- AUC(0-t) ([6]; female, po, 20 mg/kg): 166 ± 72.2 ng·h/mL
- Cmax ([6]; female, po, 20 mg/kg): 187 ± 87.6 ng/mL
- Tmax ([6]; female, po, 20 mg/kg): 0.25 h
- bioavailability ([6]; female, po, 20 mg/kg): 2.43%
- half-life ([6]; female, po, 20 mg/kg): 1.07 ± 0.67 h
- AUC(0-t) ([6]; female, po, 50 mg/kg): 1410 ± 1020 ng·h/mL
- Cmax ([6]; female, po, 50 mg/kg): 529 ± 379 ng/mL
- Tmax ([6]; female, po, 50 mg/kg): 1 h
- bioavailability ([6]; female, po, 50 mg/kg): 8.25%
- half-life ([6]; female, po, 50 mg/kg): 1.17 ± 0.16 h
- AUC(0-t) ([6]; female, po, 200 mg/kg): 108000 ± 27900 ng·h/mL
- Cmax ([6]; female, po, 200 mg/kg): 9150 ± 2410 ng/mL
- Tmax ([6]; female, po, 200 mg/kg): 3 h
- bioavailability ([6]; female, po, 200 mg/kg): 158%
- half-life ([6]; female, po, 200 mg/kg): 2.62 ± 0.2 h
- CL as % of hepatic blood flow ([6]; iv, females): 85.5%
- CL as % of hepatic blood flow ([6]; iv, males): 55.6%
- AUC(0-t) ([6]; male, iv, 1 mg/kg): 491 ± 33.3 ng·h/mL
- Cmax ([6]; male, iv, 1 mg/kg): 1110 ± 237 ng/mL
- Tmax ([6]; male, iv, 1 mg/kg): 0.033 h
- Vd ([6]; male, iv, 1 mg/kg): 4.63 L/kg
- half-life ([6]; male, iv, 1 mg/kg): 3.02 ± 0.24 h
- clearance ([6]; male, iv, 1 mg/kg, male rat): 30.7 mL/min/kg
- AUC(0-t) ([6]; male, po, 20 mg/kg): 182 ± 70.5 ng·h/mL
- Cmax ([6]; male, po, 20 mg/kg): 174 ± 95.1 ng/mL
- Tmax ([6]; male, po, 20 mg/kg): 0.313 h
- bioavailability ([6]; male, po, 20 mg/kg): 1.85%
- half-life ([6]; male, po, 20 mg/kg): 1.14 ± 0.35 h
- AUC(0-t) ([6]; male, po, 50 mg/kg): 4890 ± 4960 ng·h/mL
- Cmax ([6]; male, po, 50 mg/kg): 1270 ± 1170 ng/mL
- Tmax ([6]; male, po, 50 mg/kg): 1.5 h
- bioavailability ([6]; male, po, 50 mg/kg): 19.9%
- half-life ([6]; male, po, 50 mg/kg): 1.83 ± 0.61 h
- AUC(0-t) ([6]; male, po, 200 mg/kg): 101000 ± 19500 ng·h/mL
- Cmax ([6]; male, po, 200 mg/kg): 10500 ± 937 ng/mL
- Tmax ([6]; male, po, 200 mg/kg): 4 h
- bioavailability ([6]; male, po, 200 mg/kg): 103%
- half-life ([6]; male, po, 200 mg/kg): 2.49 ± 0.07 h
- AUClast Ratio [6, 11]: 1
- Cmax Ratio [6, 11]: 1
- AUClast Ratio ([6]; oral gavage 20 mg/kg bw, male): 1
- Cmax Ratio ([6]; oral gavage 20 mg/kg bw, male): 1
- AUClast Ratio [6, 12]: 8.49
- Cmax Ratio [6, 12]: 2.83
- AUClast Ratio ([6]; oral gavage 50 mg/kg bw, male): 26.9
- Cmax Ratio ([6]; oral gavage 50 mg/kg bw, male): 7.30
- AUClast Ratio [6, 13]: 651
- Cmax Ratio [6, 13]: 48.9
- AUClast Ratio ([6]; oral gavage 200 mg/kg bw, male): 555
- Cmax Ratio ([6]; oral gavage 200 mg/kg bw, male): 60.3
- Findings (Sprague-Dawley Rats [7]): No test-article related findings
- NOEL (Sprague-Dawley Rats [7]): 20 mg/kg bw/day
- NOEL as times the estimated dietary exposure (mTAMDI) ([8]; NOEL 20 mg/kg bw/day): 2560 times
- margin of safety, NOEL vs estimated use ([8]; NOEL 20 mg/kg bw/day vs 4.9 μg/kg bw/day): > 4000 fold
- MS (EIC) Peak Area [9]: 29,000,000 cps
- Findings (Sprague-Dawley Rats [10]): Lower bw gain in females at 200 mg/kg bw/day; increased liver weight in females at 100 and 200 mg/kg bw/day; histomorphological changes in livers of both male and females at all doses
- NOEL (Sprague-Dawley Rats [10]): < 50 mg/kg bw/day
